Holding throughout (type): cell-based
In test [1] the target is Glutamate NMDA receptor; Grin1/Grin2c (Rattus norvegicus, UniProt P35439+Q00961). Briefly: Negative allosteric modulation of recombinant rat GluN1/GluN2C expressed in Xenopus laevis oocytes assessed as inhibition of glutamate/glycine-induced current response at -40 mV holding potential by two-electrode voltage clamp method. In short, it runs like this: (§1)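 Oocytes recorded while the drug is co-applied with a maximally effective 100 µM glutamate plus 30 µM glycine. Response is expressed as percent of the glutamate/glycine control. IC50 comes from a Hill fit to the average composite concentration-response curve. 8-16 oocytes from 2-3 frogs per compound and receptor.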
(Two-electrode voltage clamp holds a large cell at a set potential and records current.)

Test [2] deals with Ionotropic glutamate receptor NMDA 1/2D (Rattus norvegicus, UniProt P35439+Q62645). Description: Negative allosteric modulation of recombinant rat GluN1/GluN2D expressed in Xenopus laevis oocytes assessed as inhibition of glutamate/glycine-induced current response at -40 mV holding potential by two-electrode voltage clamp method. In short, it runs like this: as §1
Test [3] addresses T1, Glutamate NMDA receptor; Grin1/Grin2c (Rattus norvegicus) (UniProt P35439+Q00961). Briefly: Negative allosteric modulation of recombinant rat GluN1/GluN2C expressed in Xenopus laevis oocytes assessed as inhibition of glutamate/glycine-induced current response at 30 uM at -40 mV holding potential by two-electrode voltage clamp method relative to glutamate/glycine. The note with it: values are per cent of control. In short, it runs like this: as §1

The target of test [4] is T1, Glutamate NMDA receptor; Grin1/Grin2c (Rattus norvegicus). Description: Potency index, ratio of NP11999 IC50 to test compound IC50 for negative allosteric modulation of recombinant rat GluN1/GluN2C expressed in Xenopus laevis oocytes assessed as inhibition of glutamate/glycine-induced current response.
Test [5] has as its target T2, Ionotropic glutamate receptor NMDA 1/2D (Rattus norvegicus) (UniProt P35439+Q62645). Description: Negative allosteric modulation of recombinant rat GluN1/GluN2D expressed in Xenopus laevis oocytes assessed as inhibition of glutamate/glycine-induced current response at 30 uM at -40 mV holding potential by two-electrode voltage clamp method relative to glutamate/glycine. The note with it: values are per cent of control. An outline of the steps:
as §1

Test [6] deals with Glutamate NMDA receptor; Grin1/Grin2b (Rattus norvegicus, UniProt P35439+Q00960). Briefly: Negative allosteric modulation of recombinant rat GluN1/GluN2B expressed in Xenopus laevis oocytes assessed as inhibition of glutamate/glycine-induced current response at -40 mV holding potential by two-electrode voltage clamp method. In short, it runs like this:
as §1

Test [7] addresses Glutamate NMDA receptor; Grin1/Grin2b (Rattus norvegicus) (UniProt P35439+Q00960). Description: Negative allosteric modulation of recombinant rat GluN1/GluN2B expressed in Xenopus laevis oocytes assessed as inhibition of glutamate/glycine-induced current response at 30 uM at -40 mV holding potential by two-electrode voltage clamp method relative to glutamate/glycine. In short, it runs like this:
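Oocyte voltage clamp at -40 mV. Drug co-applied with 100 µM glutamate plus 30 µM glycine; response given as percent of the average of control and recovery currents to agonist alone.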

For test [8], the system named is Glutamate receptor 3 (Homo sapiens), P42263 [L513Y]. Briefly: Negative allosteric modulation of human GluA3 L513Y mutant expressed in Xenopus laevis oocytes assessed as inhibition of glutamate-induced current response at 30 uM at -40 mV holding potential by two-electrode voltage clamp method relative to glutamate alone. In short, it runs like this:
(§2)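 Oocyte two-electrode voltage clamp at -40 mV holding. Test compound co-applied with agonist; response given as percent of the mean of control and recovery currents to agonist alone. Agonists: 100 µM glutamate (AMPA, kainate), 100 µM GABA (GABA receptors), 100 µM glycine (glycine receptor), 100 µM serotonin (5-HT3A), 9 µM ATP (P2X), 1 µM acetylcholine (nicotinic).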

Test [9] deals with Glutamate receptor 4 (Homo sapiens), P48058 [L505Y]. Description: Negative allosteric modulation of human GluA4 L505Y mutant expressed in Xenopus laevis oocytes assessed as inhibition of glutamate-induced current response at 30 uM at -40 mV holding potential by two-electrode voltage clamp method relative to glutamate alone. In short, it runs like this:
as §2

The target in test [10] is Glutamate receptor ionotropic, kainate 2 (Rattus norvegicus) (UniProt P42260). Description: Negative allosteric modulation of rat GluK2 expressed in Xenopus laevis oocytes assessed as inhibition of glutamate-induced current response at 30 uM at -40 mV holding potential in presence of concanavalin A by two-electrode voltage clamp method relative to glutamate alone. In short, it runs like this: as §2

Test [11] has as its target T3, Glycine receptor subunit alpha-1 (Rattus norvegicus) (UniProt P07727).
T3 sequence (whole entry): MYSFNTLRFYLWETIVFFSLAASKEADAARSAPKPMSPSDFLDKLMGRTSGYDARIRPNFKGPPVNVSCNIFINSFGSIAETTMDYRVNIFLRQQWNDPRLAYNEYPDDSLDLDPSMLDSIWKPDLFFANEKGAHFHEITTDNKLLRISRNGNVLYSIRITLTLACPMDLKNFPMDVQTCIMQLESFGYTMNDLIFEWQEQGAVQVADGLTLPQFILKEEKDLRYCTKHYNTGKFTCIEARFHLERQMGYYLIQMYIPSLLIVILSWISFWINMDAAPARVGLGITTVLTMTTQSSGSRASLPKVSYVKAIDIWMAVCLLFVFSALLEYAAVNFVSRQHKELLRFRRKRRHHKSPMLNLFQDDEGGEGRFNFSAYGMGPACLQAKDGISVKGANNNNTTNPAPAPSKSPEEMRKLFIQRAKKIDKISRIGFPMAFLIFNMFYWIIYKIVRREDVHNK
Description: Negative allosteric modulation of rat glycine alpha1 expressed in Xenopus laevis oocytes assessed as inhibition of glycine-induced current response at 30 uM at -40 mV holding potential by two-electrode voltage clamp method relative to glycine alone. In short, it runs like this:
as §2

The target of test [12] is T4, 5-hydroxytryptamine receptor 3A (Rattus norvegicus) (UniProt P35563).
T4 sequence (whole entry): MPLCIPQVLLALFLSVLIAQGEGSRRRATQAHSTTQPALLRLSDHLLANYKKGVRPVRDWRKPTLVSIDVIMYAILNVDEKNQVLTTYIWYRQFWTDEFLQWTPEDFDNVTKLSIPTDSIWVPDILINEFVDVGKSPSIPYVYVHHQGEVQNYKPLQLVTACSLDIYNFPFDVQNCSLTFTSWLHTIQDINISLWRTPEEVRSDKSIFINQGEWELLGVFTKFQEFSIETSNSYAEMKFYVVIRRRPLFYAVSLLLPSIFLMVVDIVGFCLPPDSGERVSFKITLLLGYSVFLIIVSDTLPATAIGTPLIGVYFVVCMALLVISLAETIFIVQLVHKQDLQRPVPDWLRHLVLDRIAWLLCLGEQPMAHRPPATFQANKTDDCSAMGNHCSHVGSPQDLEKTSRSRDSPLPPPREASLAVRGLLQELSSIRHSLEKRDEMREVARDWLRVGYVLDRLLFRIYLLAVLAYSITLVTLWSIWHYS
Briefly: Negative allosteric modulation of rat 5HT3A expressed in Xenopus laevis oocytes assessed as inhibition of serotonin-induced current response at 30 uM at -40 mV holding potential by two-electrode voltage clamp method relative to serotonin alone. In short, it runs like this: as §2

Test [13] deals with T2, Ionotropic glutamate receptor NMDA 1/2D (Rattus norvegicus). Description: Negative allosteric modulation of recombinant rat GluN1/GluN2D expressed in Xenopus laevis oocytes assessed as inhibition of glutamate/glycine-induced current response at saturated concentration at -40 mV holding potential by two-electrode voltage clamp method relative to glutamate/glycine. In short, it runs like this: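 Hill fit of the composite concentration-response curve in oocytes, with agonist 100 µM glutamate plus 30 µM glycine. Residual response in saturating compound is either fixed at 0 or fitted. 8-16 oocytes from 2-3 frogs.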

Glutamate receptor 3 (Homo sapiens), P42263 [L513Y], sequence (P42263 whole entry L513Y): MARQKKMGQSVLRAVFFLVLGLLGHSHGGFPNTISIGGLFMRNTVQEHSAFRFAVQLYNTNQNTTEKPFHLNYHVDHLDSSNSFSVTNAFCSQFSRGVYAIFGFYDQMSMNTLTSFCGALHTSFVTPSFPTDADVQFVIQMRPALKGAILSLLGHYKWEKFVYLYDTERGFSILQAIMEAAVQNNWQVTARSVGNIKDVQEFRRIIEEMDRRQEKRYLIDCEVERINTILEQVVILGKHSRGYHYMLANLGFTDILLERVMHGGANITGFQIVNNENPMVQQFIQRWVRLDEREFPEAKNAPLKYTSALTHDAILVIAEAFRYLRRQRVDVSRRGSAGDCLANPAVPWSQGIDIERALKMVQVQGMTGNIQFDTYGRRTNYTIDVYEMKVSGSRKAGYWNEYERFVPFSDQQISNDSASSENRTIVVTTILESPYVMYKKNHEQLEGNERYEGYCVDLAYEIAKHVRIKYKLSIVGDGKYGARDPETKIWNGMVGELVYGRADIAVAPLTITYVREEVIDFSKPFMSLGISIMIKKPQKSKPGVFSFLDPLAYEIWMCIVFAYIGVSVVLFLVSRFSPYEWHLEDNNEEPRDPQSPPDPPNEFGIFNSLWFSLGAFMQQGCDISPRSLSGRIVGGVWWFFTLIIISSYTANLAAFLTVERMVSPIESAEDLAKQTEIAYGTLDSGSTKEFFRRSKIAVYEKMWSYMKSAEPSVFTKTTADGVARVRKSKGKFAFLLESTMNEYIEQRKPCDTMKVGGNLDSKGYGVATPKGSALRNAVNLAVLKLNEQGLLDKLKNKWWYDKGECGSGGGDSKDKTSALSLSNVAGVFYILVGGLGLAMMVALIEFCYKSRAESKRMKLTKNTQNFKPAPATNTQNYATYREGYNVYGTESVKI
Glutamate receptor 4 (Homo sapiens), P48058 [L505Y], sequence (P48058 whole entry L505Y): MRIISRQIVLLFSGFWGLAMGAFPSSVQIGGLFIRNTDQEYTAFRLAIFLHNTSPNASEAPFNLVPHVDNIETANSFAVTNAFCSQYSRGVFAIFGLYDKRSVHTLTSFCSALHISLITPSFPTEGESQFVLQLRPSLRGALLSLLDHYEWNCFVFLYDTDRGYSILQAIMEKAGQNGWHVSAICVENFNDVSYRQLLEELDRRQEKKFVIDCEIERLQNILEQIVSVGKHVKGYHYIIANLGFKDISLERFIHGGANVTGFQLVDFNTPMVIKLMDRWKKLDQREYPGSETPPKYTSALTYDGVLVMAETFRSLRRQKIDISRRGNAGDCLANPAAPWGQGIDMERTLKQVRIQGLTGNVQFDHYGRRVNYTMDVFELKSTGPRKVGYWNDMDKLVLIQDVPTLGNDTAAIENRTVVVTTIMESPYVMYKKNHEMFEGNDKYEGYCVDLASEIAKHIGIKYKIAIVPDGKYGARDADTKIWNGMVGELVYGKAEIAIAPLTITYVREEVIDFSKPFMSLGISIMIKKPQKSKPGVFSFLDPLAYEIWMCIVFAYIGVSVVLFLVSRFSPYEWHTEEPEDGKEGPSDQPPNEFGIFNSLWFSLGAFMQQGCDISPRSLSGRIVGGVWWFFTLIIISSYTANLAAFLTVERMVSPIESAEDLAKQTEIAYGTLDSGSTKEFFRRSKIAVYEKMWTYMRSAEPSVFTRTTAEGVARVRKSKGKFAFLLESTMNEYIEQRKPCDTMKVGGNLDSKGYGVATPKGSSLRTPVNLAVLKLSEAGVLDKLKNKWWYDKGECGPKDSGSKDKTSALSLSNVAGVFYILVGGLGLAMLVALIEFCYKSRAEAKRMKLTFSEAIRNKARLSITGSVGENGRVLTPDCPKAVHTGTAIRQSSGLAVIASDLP
Glutamate receptor ionotropic, kainate 2 (Rattus norvegicus), sequence (P42260 whole entry): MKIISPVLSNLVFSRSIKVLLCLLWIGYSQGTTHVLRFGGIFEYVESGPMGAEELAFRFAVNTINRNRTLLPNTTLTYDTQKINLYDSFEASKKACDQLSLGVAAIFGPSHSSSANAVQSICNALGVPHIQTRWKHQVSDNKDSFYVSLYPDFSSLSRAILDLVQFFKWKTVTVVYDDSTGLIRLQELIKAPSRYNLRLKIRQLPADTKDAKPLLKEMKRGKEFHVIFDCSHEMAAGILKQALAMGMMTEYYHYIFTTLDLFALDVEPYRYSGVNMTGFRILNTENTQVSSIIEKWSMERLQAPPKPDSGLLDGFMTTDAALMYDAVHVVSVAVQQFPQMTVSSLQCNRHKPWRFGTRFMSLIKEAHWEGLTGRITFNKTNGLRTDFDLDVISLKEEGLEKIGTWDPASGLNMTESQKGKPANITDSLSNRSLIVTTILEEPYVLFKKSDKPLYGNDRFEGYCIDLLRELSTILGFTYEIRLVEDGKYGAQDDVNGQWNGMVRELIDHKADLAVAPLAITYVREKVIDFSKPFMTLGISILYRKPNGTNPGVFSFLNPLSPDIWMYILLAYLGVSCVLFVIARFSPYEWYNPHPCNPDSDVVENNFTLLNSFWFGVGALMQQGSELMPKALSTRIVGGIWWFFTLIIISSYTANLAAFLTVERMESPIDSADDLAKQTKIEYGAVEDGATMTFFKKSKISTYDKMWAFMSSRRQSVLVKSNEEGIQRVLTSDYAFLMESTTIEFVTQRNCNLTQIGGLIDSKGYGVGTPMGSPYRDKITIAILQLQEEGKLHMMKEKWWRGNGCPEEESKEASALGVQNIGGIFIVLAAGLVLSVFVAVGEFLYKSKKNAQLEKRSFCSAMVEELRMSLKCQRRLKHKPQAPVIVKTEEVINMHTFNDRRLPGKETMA

For the compound `CCN(CC)C(=O)Oc1ccc(C(=O)Nc2cccc(CCNS(=O)(=O)c3ccccc3)c2)cc1`, the IC50 (commonly the point on the concentration scale where inhibition reaches its midpoint) was determined as 2400 nM in [1], 1700 nM in test [2] and 7600 nM in [6]. The residual activity is 9% in test [3] and 8.9 to 9% in [5]. In addition, in [4], the Ratio IC50 was less than 6. Also, the inhibition (in general, the drop in the measured response relative to a control, in per cent) stood at 24% in test [7]; 86% in [8]; 86% in test [9]; 92% in test [10]; 30% in [11]; 20% in test [12]. In addition, in test [13], the inhibition was 0%.

The values above are taken from ChEMBL document CHEMBL4339195, “Di-aryl Sulfonamide Motif Adds π-Stacking Bulk in Negative Allosteric Modulators of the NMDA Receptor” (ACS Med Chem Lett, 2019).
